In ChEMBL document CHEMBL3526032, “Ablation of both organic cation transporter (OCT)1 and OCT2 alters metformin pharmacokinetics but has no effect on tissue drug exposure and pharmacodynamics” (Drug Metab Dispos, 2012):
Activity calls are given as the source filed them. No cut-off for these calls is given here.

What was measured:
OCT2 over OCT1 = assay: Selectivity for OCT2 (unknown origin) over OCT1 (unknown origin); type: ADME; conditions: human
Mus musculus [1] = assay: Antidiabetic activity in wild type FVB mouse assessed as reduction in blood glucose level at 300 mg/kg, po by oral glucose tolerance test relative to control; type: functional, organism-based; design: dose 300 mg/kg
Outline: (§1)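 Male FVB mice, wild type or Oct1/2-knockout, fasted 16 h. Day 1: oral vehicle (1% hydroxyethyl cellulose/0.25% polysorbate-80/0.05% antifoam) given at -30 min. Day 8: oral metformin 10-300 mg/kg instead. At 0 min, oral glucose 2.5 g/kg.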

Mus musculus [2] = assay: Antidiabetic activity in Oct1/Oct2-knockout FVB mouse assessed as blood glucose AUC level at 300 mg/kg, po by oral glucose tolerance test relative to control; type: functional; outline: as §1
Mus musculus [3] = assay: Antidiabetic activity in wild type FVB mouse assessed as blood glucose AUC level at 300 mg/kg, po by oral glucose tolerance test relative to control; type: functional; outline: as §1
Mus musculus [4] = assay: Antidiabetic activity in po dosed Oct1/Oct2-knockout FVB mouse assessed as reduction in blood glucose level by oral glucose tolerance test relative to control; type: functional; outline: as §1
Mus musculus [5] = assay: Antidiabetic activity in wild type FVB mouse assessed as half-maximal efficacious AUC at 300 mg/kg, po by oral glucose tolerance test relative to control; type: functional, organism-based; design: dose 300 mg/kg
Mus musculus [6] = assay: Antidiabetic activity in Oct1/Oct2-knockout FVB mouse assessed as plasma insulin level at 300 mg/kg, po by oral glucose tolerance test; type: functional, organism-based; design: dose 300 mg/kg
Outline: (§2)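 Plasma insulin measured by immunoassay at 0, 30, 60, 90 and 120 min during an oral glucose tolerance test (2.5 g/kg) in 16-h fasted male FVB wild-type or Oct1/2-knockout mice. Oral vehicle or metformin (10-300 mg/kg) given 30 min before glucose.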

Mus musculus [7] = assay: Antidiabetic activity in wild type FVB mouse assessed as reduction in blood glucose level at 10 mg/kg, po by oral glucose tolerance test; type: functional, organism-based; design: dose 10 mg/kg; outline: as §1
Mus musculus [8] = assay: Antidiabetic activity in wild type FVB mouse assessed as plasma insulin level at 300 mg/kg, po by oral glucose tolerance test; type: functional, organism-based; design: dose 300 mg/kg; outline: as §2
Mus musculus [9] = assay: Antidiabetic activity in Oct1/Oct2-knockout FVB mouse assessed as half-maximal efficacious AUC at 300 mg/kg, po by oral glucose tolerance test relative to control; type: functional, organism-based; design: dose 300 mg/kg
Mus musculus [10] = assay: Antidiabetic activity in Oct1/Oct2-knockout FVB mouse assessed as reduction in blood glucose level at 300 mg/kg, po by oral glucose tolerance test relative to control; type: functional, organism-based; design: dose 300 mg/kg; outline: as §1
Mus musculus [11] = assay: Antidiabetic activity in Oct1/Oct2-knockout FVB mouse assessed as reduction in blood glucose level at 10 mg/kg, po by oral glucose tolerance test; type: functional, organism-based; design: dose 10 mg/kg; outline: as §1
Mus musculus [12] = assay: Antidiabetic activity in po dosed wild type FVB mouse assessed as reduction in blood glucose level by oral glucose tolerance test relative to control; type: functional; outline: as §1
[13] = Drug excretion in wild type FVB mouse urine at 10 mg/kg, iv after 2 hrs
[14] = Clearance in Oct1/Oct2-knockout FVB mouse at 10 mg/kg, iv; conditions: in vivo
in vivo [15] = conditions: FVB, mouse, plasma, iv, 10 mg/kg
[16] = Clearance in wild type FVB mouse at 10 mg/kg, iv; conditions: in vivo
in vivo [17] = conditions: FVB, mouse, iv, 10 mg/kg
in vivo [18] = conditions: FVB, mouse, plasma, iv, 10 mg/kg; remark: listed apart in the source
[19] = Drug recovery in Oct1/Oct2-knockout FVB mouse urine assessed as corrected compound recovery by measuring nominal to observerd glomerular filtration rate ratio at 10 mg/kg, iv
[20] = Drug excretion in Oct1/Oct2-knockout FVB mouse urine at 10 mg/kg, iv after 2 hrs
[21] = Volume of distribution at steady state in wild type FVB mouse at 10 mg/kg, iv; conditions: in vivo
in vivo [22] = conditions: FVB, mouse, iv, 10 mg/kg; remark: listed apart in the source
in vivo [23] = conditions: FVB, mouse, plasma, iv, 10 mg/kg; remark: listed apart in the source
in vivo [24] = conditions: FVB, mouse, plasma, iv, 10 mg/kg; remark: listed apart in the source
[25] = Drug recovery in wild type FVB mouse urine assessed as corrected compound recovery by measuring nominal to observerd glomerular filtration rate ratio at 10 mg/kg, iv
[26] = Initial plasma concentration in wild type FVB mouse at 10 mg/kg, iv
[27] = Initial plasma concentration in Oct1/Oct2-knockout FVB mouse at 10 mg/kg, iv
[28] = Volume of distribution at steady state in Oct1/Oct2-knockout FVB mouse at 10 mg/kg, iv; conditions: in vivo

NC12CC3CC(CC(C3)C1)C2 [AMANTADINE]
selectivity ratio (OCT2 over OCT1): 20

CC(N)Cc1ccccc1 (stereo not given) [AMPHETAMINE]
selectivity ratio (OCT2 over OCT1): 20

CN(C)C(=N)NC(=N)N.Cl [METFORMIN HYDROCHLORIDE]
Activity (Mus musculus [1]): Active | Activity (Mus musculus [2]): 42% | Activity (Mus musculus [3]): 39% | ED50 (Mus musculus [4]): 151 mg/kg | AUC (Mus musculus [5]): 26000 ng·h/mL | Activity (Mus musculus [6]): Active | Activity (Mus musculus [7]): inactive | Activity (Mus musculus [8]): Active | AUC (Mus musculus [9]): 70000 ng·h/mL | Activity (Mus musculus [10]): Active | Activity (Mus musculus [11]): inactive | ED50 (Mus musculus [12]): 110 mg/kg

CC[N+](CC)(CC)CC [TETRYLAMMONIUM]
dose excreted at 2 h [13]: 35% | clearance [14]: 16.9 mL/min/kg | AUC(0-t) (in vivo [15]): 2410 ng·h/mL | clearance [16]: 58.7 mL/min/kg | half-life (in vivo [17]): 18.6 min | AUC(0-inf) (in vivo [18]): 9840 ng·h/mL | dose excreted [19]: 62% | dose excreted at 2 h [20]: 30% | Vd [21]: 1.52 L/kg | half-life (in vivo [22]): 12 min | AUC(0-inf) (in vivo [23]): 2840 ng·h/mL | AUC(0-t) (in vivo [24]): 9100 ng·h/mL | dose excreted [25]: 95% | C0 [26]: 22700 ng/mL | C0 [27]: 67400 ng/mL | Vd [28]: 0.318 L/kg
